Compound activity from PubChem.
An excerpt weighted towards active compounds, which were near 2.1% of everything screened.
beta cell repl = inducers of MIN6 beta-cell proliferation, primary screen, ATP luminescence, uHTS; MIN6 cells proliferation, ATPlite luminescence, 48 h; cells starved in 0.2% serum; 100% = growth in 10% serum; proliferation, % at 10 µM; 330,000 tested, 0.29% active;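 active = compounds whose signal lies at least 3.5 SD above the mean of all wells on their plate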
TLR4 MyD88 comp = inhibitors of TLR4-MyD88 association in cells, primary screen, cell-based, HeLa CL3-4, BLA complementation, FRET ratio. Toll-like receptor 4 (Homo sapiens) + Myeloid differentiation primary response protein …. inhibition, % at 8.4 µM. AID 861, 2007. 200,000 tested, 0.18% active. HeLa CL3-4 TLR4/MyD88 BLA complementation; in the data active = inhibition above about 25%
MC4R ag barr = MC4R agonists recruiting beta-arrestin, primary screen, cell-based, luminescence, agonist arm of biased-ligand search; AID 540308, 2011; 360,000 tested, 0.98% active; activation, % at 8.9 µM; Melanocortin receptor 4 (Homo sapiens), P32245; U2OS MC4R beta-arrestin complementation; percent of melanotan II response, DMSO zero;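 active = activation above a per-plate cutoff, the mean activation of sample wells on that plate plus 3 SD, cut at about 8% in these data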
Target sequence (P32245 whole entry, looked up): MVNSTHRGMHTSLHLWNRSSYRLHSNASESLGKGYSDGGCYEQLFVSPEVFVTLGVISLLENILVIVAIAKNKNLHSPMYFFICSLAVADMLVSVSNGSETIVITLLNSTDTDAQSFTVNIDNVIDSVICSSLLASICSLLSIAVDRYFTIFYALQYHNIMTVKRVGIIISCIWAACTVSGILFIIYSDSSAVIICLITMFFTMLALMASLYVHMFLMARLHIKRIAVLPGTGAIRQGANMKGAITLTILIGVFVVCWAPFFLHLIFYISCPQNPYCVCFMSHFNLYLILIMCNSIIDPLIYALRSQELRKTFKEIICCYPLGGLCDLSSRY
MC4R antag cAMP = MC4R antagonists of cAMP signaling, primary screen, cell-based, TR-FRET, antagonist arm of biased-ligand search. MC4R-expressing cells, MTII-stimulated cAMP, LANCE TR-FRET. inhibition, % at 6.5 µM. 360,000 tested, 0.48% active. AID 540295, 2011;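 active = inhibition above its plate's cutoff, the mean of tested wells on that plate plus 3 SD, cut at about 29% in these data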
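System: U2OS cells stably expressing human melanocortin 4 receptor (MC4R). Reagent: Melanotan II challenge after compound preincubation. Doses: 6.5 µM. Times: 30-min compound, 1-h challenge, 1-h detection, room temperature. Measured by: TR-FRET with Eu-cAMP and labeled anti-cAMP, 671 nm. Replicates: singlicate.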
TLR9-MyD88 block = inhibitors of TLR9-MyD88 association in cells, primary screen, cell-based, CHO, BLA complementation, fluorescence. Toll-like receptor 9 (Homo sapiens) + Myeloid differentiation primary response protein …. CCF4 FRET ratio. inhibition, % at 4.98 µM. 340,000 tested, 0.21% active;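 active = inhibition above the mean over all tested compounds plus 3 SD, cut at about 21% in these data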
NOD2 RIPK2 PPI = NOD2-RIPK2 binding disruptors in cells, primary screen, fluorescence, CHO cells, BLA complementation; CCF4 ratio; inhibition, % at 4.98 µM; 360,000 tested, 0.38% active; in the data active = inhibition above about 21%
TLR9-MyD88 cf = TLR9-MyD88 association inhibitors, retest, confirmation, cell-based, CHO, BLA complementation, fluorescence, triplicate. CCF4 FRET ratio. inhibition, % at 4.98 µM. 680 tested, 51% active. AID 540250, 2011. shares compounds with TLR9-MyD88 block;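 active = mean inhibition across three repeats above about 21% taken from the earlier screen, limit read from the data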;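 also: blue over green emission ratio reports constitutive TLR9 MyD88 association via BLA complementation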
BLA counter-1 = beta-lactamase reporter inhibitors in CHO cells, artefact control for TLR9-MyD88 binding inhibitor project, cell-based, fluorescence | shares compounds with TLR9-MyD88 block | CHO-BLA cells, CCF4 FRET ratio, BLA reporter | inhibition, % at 4.98 µM | 680 tested, 7% active;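 active = mean inhibition above a 50% cutoff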;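 also: counterscreen of TLR9-MyD88 hits on CMV-driven BLA in CHO-K1 cells; higher means less blue over green ratio so more BLA blockade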
TLR9 CHO cytotox = CHO cell viability loss – luminescence, single concentration, cytotoxicity control for TLR9-MyD88 binding inhibitor project. AID 588336, 2011. inhibition, % at 4.98 µM. 680 tested, 39% active. TLR9-MyD88 CHO cells cytotoxicity. shares compounds with TLR9-MyD88 block; in the data active = inhibition above about 11%
cAMP nonselect = nonselective cAMP signaling inhibitors, parental cells, counter-screen for MC4R biased antagonist project, cell-based, TR-FRET, U2OS, forskolin, triplicate; shares compounds with MC4R antag cAMP; LANCE TR-FRET; inhibition, % at 6.5 µM; 1,600 tested, 26% active; AID 602193, 2012;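 active = mean inhibition over triplicates above the low-control well mean plus 3 SD, set per campaign, cut at about 13% in these data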;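 also: signal is single emission at 671 nm which falls as cellular cAMP rises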
MC4R antag conf = MC4R cAMP antagonists, retest, confirmation, cell-based, TR-FRET; inhibition, % at 6.5 µM; 1,600 tested, 27% active; shares compounds with MC4R antag cAMP; MC4R-expressing cells, MTII-stimulated cAMP; in the data active = inhibition above about 29%
NOD2 RIPK2 conf = NOD2-RIPK2 binding disruptors, retest, confirmation, fluorescence, CHO cells, BLA complementation, triplicate; CCF4 FRET; shares compounds with NOD2 RIPK2 PPI; inhibition, % at 4.98 µM; 1,200 tested, 70% active;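 active = mean inhibition across replicates above a set limit taken from the earlier primary screen, cut at about 21% in these data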
BLA counter-2 = NOD2-RIPK2 counterscreen BLA reporter activity; shares compounds with NOD2 RIPK2 PPI; CHO BLA reporter, CCF4 FRET ratio; inhibition, % at 4.98 µM; 1,200 tested, 57% active; AID 624371;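 active = mean inhibition above the low-control mean inhibition plus three low-control SD, cut at about 11% in these data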
Numbers stand for hits; n = inactive; x = no result given; + = active, no number; ! = repeats disagree.

SMILES	beta cell repl	TLR4 MyD88 comp	MC4R ag barr	MC4R antag cAMP	TLR9-MyD88 block	NOD2 RIPK2 PPI	TLR9-MyD88 cf	BLA counter-1	TLR9 CHO cytotox	NOD2 RIPK2 conf	BLA counter-2	others
Oc1ccc(/C=C/c2ccc3cccc(O)c3n2)cc1Br	n	x	n	n	27	27	n	n	n	39	47
CCC1CCCCN1C(=O)COC(=O)CSc1ccc(C(N)=O)cc1[N+](=O)[O-] (centres undefined)	n	x	n	n	n	n	x	x	x	x	x
O=C(O)c1ccccc1C=NN1CCCCCC1	x	x	n	n	n	n	x	x	x	x	x
CC1CCCN(C(=S)NC2CCCC2)C1 (centres undefined)	n	n	n	n	n	n	x	x	x	x	x
COc1ccc(NC(=O)/C(Cl)=C(/Cl)S(=O)(=O)Cc2ccccc2)cn1	x	n	n	56	28	56	21	n	99	68	23	cAMP nonselect=34;MC4R antag conf=49
CC(C)(C)OC(=O)N[C@@H](Cc1ccccc1)C(=O)NCC1CCC(C(=O)O)CC1 (some centres undefined)	n	x	n	n	n	n	x	x	x	x	x
COc1cc(OC)c(NC(=O)Cn2cnc3sc(C)c(S(=O)(=O)N4CCOCC4)c3c2=O)cc1Cl	n	x	n	n	n	n	x	x	x	x	x
CCOC(=O)c1ccc(NC(=S)Nc2cccc(N)n2)cc1	n	x	n	n	n	n	x	x	x	x	x
O=[N+]([O-])c1ccc(N(c2ccccc2)c2ccccc2)cc1	n	n	n	n	39	58	32	n	n	62	61
C=CCn1c(O)c(C2=c3ccccc3=NC2=O)c2ccccc21	n	x	n	n	21	77	27	n	98	80	n
C=C(Br)CN1[C@@H](Cc2ccccc2)[C@H](O)[C@@]23C=C[C@@H](C[C@@H]2S1(=O)=O)O3	n	x	n	n	n	n	x	x	x	x	x
CCc1cccc2cc3c(N)c(C(=O)Nc4ccc(S(=O)(=O)N5CCCC5)cc4)sc3nc12	x	n	n	n	30	33	n	n	29	42	51
CCOc1cccc2cc(C(C)=O)oc12	n	n	n	n	n	n	x	x	x	x	x
Cc1cc(=O)n(CC(=O)Nc2cc(Cl)ccc2C)c(C(C)C)n1	n	n	n	n	n	n	x	x	x	x	x
COCCNc1nc(Oc2cccc(NC(C)=O)c2)c2sccc2n1	x	x	n	n	x	n	x	x	x	x	x
CCCCCC(=O)N=Nc1c(O)[nH]c2ccc([N+](=O)[O-])cc12	n	n	n	n	23	+	n	n	n	n	n
CCOc1cc(C2NC(=O)NC(C)=C2C(=O)OCC2CCCCC2)ccc1O (centres undefined)	n	x	n	n	n	n	x	x	x	x	x
Cc1ccc(S(=O)(=O)N2CCCCC2C(=O)N(C)c2ccccc2)cc1 (centres undefined)	n	x	n	n	n	n	x	x	x	x	x
COc1ccc(C[C@@H]2OC3(C=CC(=O)C=C3)O[C@H]2Cc2ccc(OC)cc2)cc1	x	x	n	60	39	92	44	n	98	93	38	cAMP nonselect=35;MC4R antag conf=34
O=C(Nc1ccc(Cl)cc1)Nc1cccc2nsnc12	n	x	n	n	21	21	n	n	n	35	36
CN(C)CCCN(C(=O)CCOc1ccccc1)c1nc2c(F)cccc2s1	x	n	n	n	22	48	n	n	68	27	n
O=C1C=CC2(C=C1)O[C@H](Cc1ccccc1)[C@@H](Cc1ccccc1)O2	x	x	n	n	26	89	39	n	99	91	29
COc1cc2ccc(=O)oc2c(O[C@@H]2O[C@H](CO)[C@@H](O)[C@H](O)[C@H]2O)c1O	n	x	n	n	40	45	24!	n	n	49	59
CCn1cc(C(=O)NCCC(=O)NC(C)C)c(=O)c2cc3c(cc21)OCO3	n	x	n	n	n	n	x	x	x	x	x
Cc1ccc(NC(=O)CSC2=Nc3ccccc3C3CC=NN23)c(C)c1 (centres undefined)	n	n	n	n	n	n	x	x	x	x	x
SMILES	beta cell repl	TLR4 MyD88 comp	MC4R ag barr	MC4R antag cAMP	TLR9-MyD88 block	NOD2 RIPK2 PPI	TLR9-MyD88 cf	BLA counter-1	TLR9 CHO cytotox	NOD2 RIPK2 conf	BLA counter-2	others
COc1cc(/C=C/C(O)=C/C(=O)/C=C/c2ccc(O)cc2)ccc1O	n	x	n	n	34	49	25	n	n	57	56
CN(CCO)c1cc(Sc2nc3ccccc3s2)c2nonc2c1[N+](=O)[O-]	n	n	n	n	47	91	67	n	99	98	33
CCCCCn1nc(C(=O)OCc2nc(N)nc(Nc3ccccc3)n2)c2ccccc2c1=O	n	x	n	n	n	n	x	x	x	x	x
COc1ccc(O)c(/C=N/NC(=S)Nc2cccc(S(=O)(=O)N(C)C)c2)c1	x	n	n	n	26	25	n	n	32	n	21
CCCCn1c(SCC(=O)c2ccc(O)cc2O)nc2cc(S(N)(=O)=O)ccc21	n	x	n	n	n	n	x	x	x	x	x
COC(=O)CNC(=O)CN1C(=O)N(c2cccc(Cl)c2)C(N(O)C(=O)Nc2cccc(Cl)c2)C1(C)C (centres undefined)	n	n	n	n	32	26	n	n	n	n	23
